Test results published in ChEMBL document CHEMBL3526127, “Absorption, elimination, and metabolism of CS-1036, a novel α-amylase inhibitor in rats and monkeys, and the relationship between gastrointestinal distribution and suppression of glucose absorption” (Drug Metab Dispos, 2013).

What was measured:
[1] = Drug excretion in F344 rat urine at 1 mg/kg, iv administered as single dose after 0 to 48 hrs by scintillation counting method; format: ADME, organism-based; design: dose 1 mg/kg, route intravenous; details: in vivo
Summary of the method: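 Fasted F344 rats (152–156 g iv via tail vein; 154–159 g oral; n = 4) received [14C]-labelled drug at 1 mg/kg (41.9 µCi/kg). Animals were kept in metabolic cages; urine and feces were collected to 168 h, and expired CO2 was trapped in 2-aminoethanol/2-methoxyethanol (1:1) to 48 h. Samples were counted by liquid scintillation (feces homogenized). Results are % of dose, mean ± S.D.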

Rattus norvegicus [2] = experiment: Total drug excretion in F344 rat at 1 mg/kg, iv administered as single dose after 0 to 168 hrs by scintillation counting method; format: ADME, organism-based; design: dose 1 mg/kg, route intravenous; details: in vivo
Summary of the method: (§1)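 Fasted F344 rats (n = 4) received [14C]-labelled drug at 1 mg/kg (41.9 µCi/kg), iv via tail vein or oral. They were housed in metabolic cages. Urine and feces were collected to 168 h, and expired CO2 was trapped in 2-aminoethanol/2-methoxyethanol to 48 h. Radioactivity was counted by liquid scintillation, feces after homogenization. Results are % of dose.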

Rattus norvegicus [3] = experiment: Total drug excretion in F344 rat at 1 mg/kg, po administered as single dose after 0 to 48 hrs by scintillation counting method; format: ADME, organism-based; design: dose 1 mg/kg, route oral; details: in vivo; summary of the method: as §1
[4] = Drug excretion in cynomolgus monkey urine at 3 mg/kg, iv administered as single dose after 0 to 48 hrs by scintillation counting method; format: ADME, organism-based, Macaca fascicularis; design: dose 3 mg/kg, route intravenous; details: in vivo
[5] = Drug excretion in F344 rat feces at 1 mg/kg, po administered as single dose after 24 hrs by scintillation counting method; format: ADME, organism-based; design: dose 1 mg/kg, route oral; details: in vivo
Summary of the method: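 [14C]-labelled drug (1 mg/kg, 42.2 µCi/kg) was given orally to fasted F344 rats (164–168 g, n = 3). Urine and feces were collected to 24 h; feces were homogenized in 9 volumes of water, combusted and counted. Parent fraction came from the excreted radioactivity times the radio-HPLC (HILIC) peak-area ratio; mean ± S.D.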

[6] = Drug metabolism in monkey liver S9 fractions at 0.42 uCi/ml assessed as metabolite formation in presence of NADPH after 1 hr at 37 degC by LC-MS/MS method; format: ADME, subcellular, Macaca mulatta, Liver S9 fraction; details: rhesus monkey, s9, 1 h
[7] = Drug metabolism in anaerobic culture broth of human feces assessed as 1,4-dideoxy-1,4-imino-D-arabinitol formation at 63.5 uCi/ml after 24 hrs at 35 degC by LC-MS/MS method; format: ADME, tissue-based
[8] = Drug metabolism in po dosed F344 rat urine assessed as 1,4-dideoxy-1,4-imino-D-arabinitol formation by LC-MS/MS method; format: ADME, organism-based; details: in vivo
[9] = Drug excretion in cynomolgus monkey feces at 3 mg/kg, iv administered as single dose after 0 to 336 hrs by scintillation counting method; format: ADME, organism-based, Macaca fascicularis; design: dose 3 mg/kg, route intravenous; details: in vivo
Summary of the method: (§2)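 Fasted cynomolgus monkeys (n = 4) received [14C]-labelled drug at 3 mg/kg, iv via saphenous vein (191 µCi/kg) or orally by stomach catheter (156.5 µCi/kg). Urine, feces and water cage-wash were collected to 336 h. Samples were counted by liquid scintillation; feces were homogenized in 4-fold water. Results are % of dose, mean ± S.D.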

Cynomolgus monkey = experiment: Drug excretion in cynomolgus monkey assessed as drug level found during cage washing at 3 mg/kg, po administered as single dose after 0 to 48 hrs by scintillation counting method; format: ADME, organism-based, Macaca fascicularis; design: dose 3 mg/kg, route oral; details: in vivo; summary of the method: as §2
[10] = Drug excretion in cynomolgus monkey feces at 3 mg/kg, po administered as single dose after 0 to 336 hrs by scintillation counting method; format: ADME, organism-based, Macaca fascicularis; design: dose 3 mg/kg, route oral; details: in vivo; summary of the method: as §2
[11] = Drug metabolism in po dosed monkey urine assessed as 1,4-dideoxy-1,4-imino-D-arabinitol formation by LC-MS/MS method; details: cynomolgus monkey, in vivo
[12] = Oral bioavailability in F344 rat at 10 mg/kg administered as single dose by LC-MS/MS method; format: ADME, organism-based; details: in vivo
Summary of the method: (§3)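 Male F344 rats (146–185 g) and male cynomolgus monkeys (3.48–4.29 kg), n = 4 each, fasted overnight, received single iv or oral doses of 0.3, 1.0, 3.0 or 10.0 mg/kg. Monkeys had 2-week washouts between doses. Plasma was sampled to 48 h and assayed by LC-MS/MS with deuterated internal standard. Noncompartmental analysis: tmax observed; t1/2 by regression on ≥3 terminal log points; Vss = dose·AUMC/(AUC0–inf)²; Foral = oral/iv AUC0–inf at the same dose.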

[13] = AUClast in cynomolgus monkey at 1 mg/kg, iv administered as single dose by LC-MS/MS method; format: ADME, organism-based, Macaca fascicularis; design: time 0 - last, dose 1 mg/kg, route intravenous; details: plasma
Summary of the method: (§4)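 Fasted male F344 rats (146–185 g) or male cynomolgus monkeys (3.48–4.29 kg), n = 4 per dose, given single iv or oral dose of 0.3, 1.0, 3.0 or 10.0 mg/kg; monkeys dosed with 2-week washouts. Blood sampled to 48 h; plasma stored frozen. LC-MS/MS with deuterated internal standard. Noncompartmental analysis: AUClast by trapezoidal rule; AUC0–inf = AUClast + Ctz/terminal rate constant; mean ± S.D.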

[14] = AUClast in cynomolgus monkey at 3 mg/kg, iv administered as single dose by LC-MS/MS method; format: ADME, organism-based, Macaca fascicularis; design: time 0 - last, dose 3 mg/kg, route intravenous; details: plasma; summary of the method: as §4
[15] = Half life in cynomolgus monkey at 1 mg/kg, po administered as single dose by LC-MS/MS method; format: ADME, organism-based, Macaca fascicularis; design: dose 1 mg/kg, route oral; details: in vivo; summary of the method: as §3
[16] = AUC (0 to infinity) in cynomolgus monkey at 0.3 mg/kg, iv administered as single dose by LC-MS/MS method; format: ADME, organism-based, Macaca fascicularis; design: time infinity, dose 0.3 mg/kg, route intravenous; details: plasma; summary of the method: as §4
[17] = AUC (0 to infinity) in cynomolgus monkey at 1 mg/kg, iv administered as single dose by LC-MS/MS method; format: ADME, organism-based, Macaca fascicularis; design: time infinity, dose 1 mg/kg, route intravenous; details: plasma; summary of the method: as §4
[18] = Clearance in F344 rat at 1 mg/kg, iv administered as single dose by LC-MS/MS method; format: ADME, organism-based; design: dose 1 mg/kg, route intravenous; details: in vivo
Summary of the method: (§5)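 Fasted male F344 rats (146–185 g) and male cynomolgus monkeys (3.48–4.29 kg), n = 4 each, received a single iv dose; monkeys had 2-week washouts between doses. Blood was sampled up to 48 h and plasma stored at […]. Plasma parent was quantified by LC-MS/MS with a deuterated internal standard. CL = dose/AUC0–inf by noncompartmental analysis; mean ± S.D.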

[19] = Clearance in F344 rat at 3 mg/kg, iv administered as single dose by LC-MS/MS method; format: ADME, organism-based; design: dose 3 mg/kg, route intravenous; details: in vivo; summary of the method: as §5
[20] = Volume of distribution at steady state in F344 rat at 1 mg/kg, iv administered as single dose by LC-MS/MS method; format: ADME, organism-based; design: dose 1 mg/kg, route intravenous; details: in vivo, read-out: Vdss; summary of the method: as §3
[21] = Volume of distribution at steady state in F344 rat at 10 mg/kg, iv administered as single dose by LC-MS/MS method; format: ADME, organism-based; design: dose 10 mg/kg, route intravenous; details: in vivo, read-out: Vdss; summary of the method: as §3
[22] = Volume of distribution at steady state in cynomolgus monkey at 3 mg/kg, iv administered as single dose by LC-MS/MS method; format: ADME, organism-based, Macaca fascicularis; design: dose 3 mg/kg, route intravenous; details: in vivo, read-out: Vdss; summary of the method: as §3
[23] = Tmax in cynomolgus monkey at 1 mg/kg, po administered as single dose by LC-MS/MS method; format: ADME, organism-based, Macaca fascicularis; design: dose 1 mg/kg, route oral; details: in vivo; summary of the method: as §3
[24] = Tmax in F344 rat at 10 mg/kg, po administered as single dose by LC-MS/MS method; format: ADME, organism-based; design: dose 10 mg/kg, route oral; details: in vivo; summary of the method: as §3
[25] = AUClast in cynomolgus monkey at 0.3 mg/kg, po administered as single dose by LC-MS/MS method; format: ADME, organism-based, Macaca fascicularis; design: dose 0.3 mg/kg, route oral, time 0 - last; details: plasma; summary of the method: as §4
[26] = Half life in F344 rat at 3 mg/kg, po administered as single dose by LC-MS/MS method; format: ADME, organism-based; design: dose 3 mg/kg, route oral; details: in vivo; summary of the method: as §3

**Q.** What does the source list for `C[C@H]1O[C@@H](O[C@H]2[C@H](O)[C@@H](O)[C@@H](O[14C@H]3[14C@H](O)[14CH2]N[14C@@H]3[14CH2]O)O[C@@H]2CO)[C@H](O)[C@@H](O)[C@@H]1O`?
**A.** Drug excretion [1]: 70.49%; Drug excretion (Rattus norvegicus [2]): 95.85%; Drug excretion (Rattus norvegicus [3]): 93.26%; Drug excretion [4]: 80.13%; Drug excretion [5]: 70.3%; Drug metabolism [6]: metabolite_not_detected; Drug metabolism [7]: metabolite_detected; Drug metabolism [8]: metabolite_detected; Drug excretion [9]: 0.66%; Drug excretion (Cynomolgus monkey): 0.76%; Drug excretion [10]: 88.13%; Drug metabolism [11]: metabolite_detected

**Q.** What does the source list for `C[C@H]1O[C@@H](O[C@H]2[C@H](O)[C@@H](O)[C@@H](O[C@H]3[C@H](O)CN[C@@H]3CO)O[C@@H]2CO)[C@H](O)[C@@H](O)[C@@H]1O`?
**A.** bioavailability [12]: 2.03%; AUC(0-t) [13]: 5.87 µg·h/mL; AUC(0-t) [14]: 18.1 µg·h/mL; half-life [15]: 1.29 h; AUC(0-inf) [16]: 2.01 µg·h/mL; AUC(0-inf) [17]: 5.89 µg·h/mL; clearance [18]: 0.206 L/h/kg; clearance [19]: 0.16 L/h/kg; Vd [20]: 0.237 L/kg; Vd [21]: 0.222 L/kg; Vd [22]: 0.262 L/kg; Tmax [23]: 1.75 h; Tmax [24]: 0.438 h; AUC(0-t) [25]: 0.015 µg·h/mL; half-life [26]: 4.16 h
